The structures appear in SMILES notation. Structures can show the parent of a compound that is named as a salt.

These results are taken from article PMC7357173 (Toxicological Sciences, 2020).

Type in all cases: cell-based, human
For series [1], the system named is HepG2 cells. Put plainly: Cellular ATP. The gist of the method: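 HepG2 in supplemented MEM (10% FBS), kept below 85% confluence and ≤8 passages. Treated with 8-point dilutions from DMSO stocks (0.5% DMSO final) at 37°C, 5% CO2. Cellular ATP read by CellTiterGlo luminescence, normalized to vehicle wells as fold change. Run once, triplicate wells per concentration. PoD taken from Bayesian concentration–response fits.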

The test system of series [2] is HepG2 cells. Put plainly: Glutathione content.
A further series has as its system IL-8. Put plainly: IL-8 secretion, ELISA of HepG2 supernatants. To be noted: HepG2, 24 h. The gist of the method:
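HepG2 grown and exposed as for the other assays: 8 concentrations from DMSO stocks, 0.5% DMSO final, 37°C, 5% CO2, triplicate wells, one run. 50 µl of supernatant collected after the incubation and assayed for IL-8 by ELISA kit. Values divided by the plate median control, log2-transformed and fitted by Bayesian concentration–response modelling to give PoD.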
For orientation: An ELISA detects its analyte on a solid surface through an enzyme-linked reagent.

Series [3] has as its system HepG2 cells. Put plainly: Cellular stress panel as a whole. To be noted: for bioactivity group: HepG2 cellular stress panel. The gist of the method:
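HepG2 exposed 1, 6 or 24 h to 8 nominal concentrations (0.5% DMSO), one run, 3 technical replicates each. Per-plate raw values divided by the median control and log2-transformed; concentrations log10-transformed. Bayesian fit with a Student's t (5 df) replicate model and well-position scale term. PoD found by linear interpolation; CDS is the fraction of 10 000 samples yielding a PoD.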

Series [4] relates to HepG2 cells. Put plainly: Phospholipidosis. To be noted: HepG2, 24 h. A digest of the protocol:
(§1)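 High-content imaging of HepG2 seeded at 10 000 (24 h) or 12 500 (6, 1 h) cells/well and adhered overnight. Triplicate wells at 8 concentrations, 0.5% DMSO. Mito-mass stained with a mitochondria-specific fluorescent dye; PLD detected by a dye conjugating to phospholipids. Cells fixed in 4% formaldehyde with Hoechst 33342 where required. Eight fields imaged per well (10×); intensity compared against vehicle wells.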

For series [5], the system named is HepG2 cells. Put plainly: Mitochondrial mass. To be noted: HepG2, 1, 6 and 24 h; subcytotoxic PoD. The gist of the method:
as §1

For series [6], the system named is HepG2 cells. The series can be described thus: Oxygen consumption rate. A digest of the protocol:
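HepG2 seeded at 16 000 cells/well, attached overnight, then treated 1, 6 or 24 h; the final 60 min was in unbuffered DMEM (10 mM glucose, 30 mM NaCl, 1 mM pyruvate, 2 mM L-alanyl-glutamine, pH 7.4, 37°C). Four baseline and six post-compound reads (3-min mix, 4-min read). Then oligomycin 1 μM, FCCP 0.5 μM and rotenone/antimycin A 1 μM each. Values baseline-normalized and corrected for nonmitochondrial OCR.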

The test system of series [7] is HepG2 cells. The series can be described thus: Mitochondrial ROS. To be noted: HepG2, all timepoints, highest concentration.

As for `O=c1ccc2ccccc2o1` [Coumarin], the “change in cellular ATP (lowest PoD)” value in the series with HepG2 cells [1] (HepG2, 6 and 24 h) is on record as “decrease”. Also, the change in glutathione entry in the series on HepG2 cells [2] (HepG2, 24 h) is given as “increase”. The “change in IL-8” value with IL-8 is “decrease”. Further, in the series on HepG2 cells [3] (HepG2, around the top concentration tested), the “all PoDs of the panel” value is about 1000 µM. The bioactivity group with HepG2 cells [3] was 1. Further, in the series with HepG2 cells [4], the change in phospholipidosis result is on record as “decrease”.
For `O=C(O)Cc1ccccc1Nc1c(Cl)cccc1Cl` [Diclofenac, Diclofenac sodium salt], the “estimated plasma Cmax compared with minimum PoD” value with HepG2 cells [3] (total Cmax of Table 2 vs nominal in vitro PoD) was “approximately one order of magnitude below the lowest PoD”.
Turning to `COc1cccc2c1C(=O)c1c(O)c3c(c(O)c1C2=O)C[C@@](O)(C(=O)CO)C[C@@H]3O[C@H]1C[C@H](N)[C@H](O)[C@H](C)O1` [Doxorubicin, Doxorubicin hydrochloride], the “change in cellular ATP” value is recorded as “increases” in the series on HepG2 cells [1] (HepG2, 6 h) and “loss” in the series with HepG2 cells [1] (HepG2, 24 h). The “change in mitochondrial mass” value in the series with HepG2 cells [5] is on record as “increases”. For the same compound, the change in glutathione result in the series with HepG2 cells [2] (HepG2, 1 h) is recorded as “Increases”; in the series on HepG2 cells [2] (HepG2, 24 h) it was “loss”.
Consider `NC(=O)c1cccnc1` [Niacinamide, Nicotinamide], for which, in the series with IL-8, the “change in IL-8” value is reported as “small but appreciable decrease”.
For the compound `OCCOc1ccccc1` [Phenoxyethanol, 2-Phenoxyethanol], the “concentration-responses among all 36 biomarkers” value with HepG2 cells [3] (HepG2, up to 1000 µM) is reported as “no concentration-responses could be detected”.
As for `CCc1ccc(CCOc2ccc(CC3SC(=O)NC3=O)cc2)nc1` (stereo not drawn) [Pioglitazone, Pioglitazone hydrochloride], the “change in OCR and reserve capacity” value is “increase” in the series on HepG2 cells [6] (HepG2, concentrations between 40 and 100 µM); “decrease” in the series on HepG2 cells [6] (HepG2, concentrations up to 10 µM).
Take `C[S+]([O-])CCCCN=C=S` [Sulforaphane, L-Sulforaphane]: the bioactivity group in the series with HepG2 cells [3] was found to be 3.
For the compound `Oc1cc(Cl)ccc1Oc1ccc(Cl)cc1Cl` [Triclosan], the “change in cellular ATP” value in the series with HepG2 cells [1] (HepG2, 6 h) is reported as “increase”; in the series with HepG2 cells [1] (HepG2, 24 h) it was “reduction”. Also, the “increase in mitochondrial superoxide (MitoROS)” value in the series on HepG2 cells [7] was 2- to 4 fold.
Take `Cc1c(C)c2c(c(C)c1O)CCC(C)(COc1ccc(CC3SC(=O)NC3=O)cc1)O2` (stereo not drawn) [Troglitazone]: the “effect on OCR” value with HepG2 cells [6] (HepG2, two highest concentrations (40 and 100 µM)) is on record as “reduced the OCR near to zero”.
